The source made the active and inactive calls.

Our source for the EC50, Activity and Drug uptake values is ChEMBL document CHEMBL4152227, “Targeting mitochondria: Esters of rhodamine B with triterpenoids are mitocanic triggers of apoptosis” (Eur J Med Chem, 2018).

One series has as its system SW-1736. Description: Cytotoxicity against human SW1736 cells after 96 hrs by SRB assay. The format is functional, cell-based. The conditions noted are these: SW-1736, 96 h. A digest of the protocol:
(§1)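 Sulforhodamine B colorimetric assay after 96 h of treatment. EC50 values in µM are averaged from three independent experiments, each run in triplicate, with a 95% confidence interval. The assay cut-off is 30 µM.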

For a further series, the system named is MCF7. In words: Cytotoxicity against human MCF7 cells after 96 hrs by SRB assay. The format is functional, cell-based. The note with it: MCF7, 96 h. A digest of the protocol:
as §1
For orientation: In SRB staining, fixed cells bind dye roughly in proportion to their protein.

For the next series, the system named is FaDu. In words: Cytotoxicity against human FADU cells after 96 hrs by SRB assay. The format is functional, cell-based. A digest of the protocol: as §1
Series [1] relates to A2780. Description: Cytotoxicity against human A2780 cells after 96 hrs by SRB assay. The format is functional, cell-based. The conditions noted are these: A2780, 96 h. The method in brief: as §1
The test system of the next series is HT-29. In words: Cytotoxicity against human HT-29 cells after 96 hrs by SRB assay. The format is functional, cell-based. The conditions noted are these: HT-29, 96 h. A digest of the protocol:
as §1

A further series has as its system NIH3T3. Description: Cytotoxicity against mouse NIH/3T3 cells after 96 hrs by SRB assay. The format is cell-based. The note with it: NIH3T3, 96 h. The method in brief:
as §1

In series [2] the test system is A2780. Description: Induction of apoptosis in human A2780 cells assessed as crescent-shaped nuclei at 200 nM after 24 hrs by Hoechst 33342 staining based fluorescence microscopy. The format is functional, cell-based.
Series [3] is described as follows: Drug uptake in nucleus of human A2780 cells at 200 nM after 24 hrs by rhodamine 123 staining based fluorescence microscopy. The format is ADME, subcellular. The conditions noted are these: a2780, 24 h, 0.2 µM. The method in brief:
(§2)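 A2780 ovarian carcinoma cells were incubated 24 h with 200 nM compound, then double-stained with rhodamine 123 (mitochondria, green) and Hoechst 33342 (nuclei). Fluorescence microscopy localized the compound's own red fluorescence by overlay with the rhodamine 123 and Hoechst channels. Bright-field images were also taken.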

Series [4] can be described thus: Drug uptake in mitochondria of human A2780 cells at 200 nM after 24 hrs by rhodamine 123 staining based fluorescence microscopy. The format is ADME. The note with it: a2780, 24 h, 0.2 µM. The method in brief: as §2
For series [5], the system named is A2780. In words: Induction of apoptosis in human A2780 cells assessed as incipient membrane blebbing at 200 nM after 24 hrs. The format is functional, cell-based.

For `CCN(CC)c1ccc2c(-c3ccccc3C(=O)O[C@H]3CC[C@]4(C)[C@H]5C(=O)C=C6[C@@H]7C[C@@](C)(C(=O)OCc8ccccc8)CC[C@]7(C)CC[C@@]6(C)[C@]5(C)CC[C@H]4C3(C)C)c3ccc(=[N+](CC)CC)cc-3oc2c1`, the EC50 was 1130 nM in the series on SW-1736; 1470 nM in the series on MCF7; 1540 nM with FaDu; 900 nM with A2780 [1]; 1420 nM with HT-29; 1280 nM with NIH3T3.
`C=C(C)[C@@H]1CC[C@]2(C(=O)NCc3ccccc3)CC[C@]3(C)[C@H](CC[C@@H]4[C@@]5(C)CC[C@H](OC(=O)c6ccccc6-c6c7ccc(=[N+](CC)CC)cc-7oc7cc(N(CC)CC)ccc67)C(C)(C)[C@@H]5CC[C@]43C)[C@H]12`: the EC50 in the series on SW-1736 turned out to be 450 nM; with MCF7 it was 470 nM; in the series with FaDu, 540 nM; in the series on A2780 [1] it was 310 nM; in the series on HT-29, 530 nM; with NIH3T3 it was 540 nM.
For the molecule `CCN(CC)c1ccc2c(-c3ccccc3C(=O)O[C@H]3CC[C@]4(C)[C@H]5CC=C6[C@@H]7CC(C)(C)CC[C@]7(C(=O)OC)CC[C@@]6(C)[C@]5(C)CC[C@H]4C3(C)C)c3ccc(=[N+](CC)CC)cc-3oc2c1`, the EC50 with SW-1736 stood at 1760 nM; with MCF7, 2310 nM; in the series with FaDu, 1990 nM; with A2780 [1], 1140 nM; with HT-29 it was 2750 nM; with NIH3T3, 2630 nM.
For `C=C(C)[C@@H]1CC[C@]2(C(=O)OC)CC[C@]3(C)[C@H](CC[C@@H]4[C@@]5(C)CC[C@H](OC(=O)c6ccccc6-c6c7ccc(=[N+](CC)CC)cc-7oc7cc(N(CC)CC)ccc67)C(C)(C)[C@@H]5CC[C@]43C)[C@H]12`, the EC50 is 740 nM with SW-1736; 810 nM with MCF7; 1290 nM in the series on FaDu; 420 nM in the series with A2780 [1]; 610 nM in the series with HT-29; 1770 nM with NIH3T3.
As for `CCN(CC)c1ccc2c(-c3ccccc3C(=O)O[C@H]3CC[C@]4(C)[C@H]5CC=C6[C@@H]7CC(C)(C)CC[C@]7(C(=O)NCc7ccccc7)CC[C@@]6(C)[C@]5(C)CC[C@H]4C3(C)C)c3ccc(=[N+](CC)CC)cc-3oc2c1`, the EC50 in the series on SW-1736 was determined as 270 nM; in the series on MCF7 it was 360 nM; in the series with FaDu it was 500 nM; in the series with A2780 [1] it was 320 nM; in the series on HT-29, 460 nM; in the series on NIH3T3, 400 nM.
As for `CCN(CC)c1ccc2c(-c3ccccc3C(=O)O[C@H]3CC[C@]4(C)[C@H]5CC=C6[C@@H]7[C@@H](C)[C@H](C)CC[C@]7(C(=O)NCc7ccccc7)CC[C@@]6(C)[C@]5(C)CC[C@H]4C3(C)C)c3ccc(=[N+](CC)CC)cc-3oc2c1`, the EC50 with SW-1736 was 240 nM; in the series on MCF7, 300 nM; in the series on FaDu it was 440 nM; in the series with A2780 [1], 340 nM; in the series on HT-29 it was 450 nM; in the series on NIH3T3, 370 nM.
As for `CCN(CC)c1ccc2c(-c3ccccc3C(=O)O[C@H]3CC[C@]4(C)[C@H]5CC=C6[C@@H]7[C@@H](C)[C@H](C)CC[C@]7(C(=O)OCc7ccccc7)CC[C@@]6(C)[C@]5(C)CC[C@H]4C3(C)C)c3ccc(=[N+](CC)CC)cc-3oc2c1`, the concentration giving a half-maximal response (EC50) in the series with SW-1736 amounted to 12700 nM; with MCF7, 13800 nM; with FaDu, 15800 nM; with A2780 [1], 10100 nM; in the series with HT-29 it was 11400 nM; with NIH3T3, 15400 nM.
For the molecule `CCN(CC)c1ccc2c(-c3ccccc3C(=O)O[C@H]3CC[C@]4(C)[C@H]5CC=C6[C@@H]7[C@@H](C)[C@H](C)CC[C@]7(C(=O)OC)CC[C@@]6(C)[C@]5(C)CC[C@H]4C3(C)C)c3ccc(=[N+](CC)CC)cc-3oc2c1`, the EC50 in the series on SW-1736 was 1720 nM; in the series with MCF7, 1830 nM; with FaDu it was 1960 nM; in the series with A2780 [1], 1750 nM; in the series on HT-29, 1850 nM; in the series with NIH3T3, 1840 nM.
On to `CCN(CC)c1ccc2c(-c3ccccc3C(=O)O[C@H]3CC[C@]4(C)[C@H]5C(=O)C=C6[C@@H]7C[C@@](C)(C(=O)NCc8ccccc8)CC[C@]7(C)CC[C@@]6(C)[C@]5(C)CC[C@H]4C3(C)C)c3ccc(=[N+](CC)CC)cc-3oc2c1.[Cl-]`, for which the result with A2780 [2] and in the series on A2780 [5] was Active. For the same molecule, the EC50 worked out at 40 nM with SW-1736; 40 nM with MCF7; 60 nM in the series with FaDu; 20 nM with A2780 [1]; 60 nM in the series on HT-29; 80 nM in the series with NIH3T3. The Drug uptake result is listed as “Not Active” in [3] and “Active” in series [4].
Turning to `C=C(C)[C@@H]1CC[C@]2(C(=O)OCc3ccccc3)CC[C@]3(C)[C@H](CC[C@@H]4[C@@]5(C)CC[C@H](OC(=O)c6ccccc6-c6c7ccc(=[N+](CC)CC)cc-7oc7cc(N(CC)CC)ccc67)C(C)(C)[C@@H]5CC[C@]43C)[C@H]12`, the EC50 worked out at 6430 nM with SW-1736; 5050 nM in the series on MCF7; 7590 nM in the series on FaDu; 3360 nM with A2780 [1]; 5330 nM in the series with HT-29; 8040 nM with NIH3T3.
Take `CCN(CC)c1ccc2c(-c3ccccc3C(=O)O[C@H]3CC[C@]4(C)[C@H]5C(=O)C=C6[C@@H]7C[C@@](C)(C(=O)OC)CC[C@]7(C)CC[C@@]6(C)[C@]5(C)CC[C@H]4C3(C)C)c3ccc(=[N+](CC)CC)cc-3oc2c1`: the EC50 with SW-1736 came to 150 nM; in the series with MCF7, 180 nM; with FaDu, 190 nM; with A2780 [1], 80 nM; in the series with HT-29, 150 nM; with NIH3T3 it was 200 nM.
`CCN(CC)c1ccc2c(-c3ccccc3C(=O)O[C@H]3CC[C@]4(C)[C@H]5CC=C6[C@@H]7CC(C)(C)CC[C@]7(C(=O)OCc7ccccc7)CC[C@@]6(C)[C@]5(C)CC[C@H]4C3(C)C)c3ccc(=[N+](CC)CC)cc-3oc2c1`: the EC50 in the series on SW-1736 was found to be 9050 nM; in the series on MCF7 it was 9400 nM; with FaDu it was 9120 nM; in the series on A2780 [1] it was 3350 nM; in the series on HT-29, 8900 nM; with NIH3T3, 11200 nM.

As a reminder, the EC50 is the concentration giving half of the maximal effect. Read a low EC50 as a more potent agent.
